# HCV core dimer – inhibitors of HCV core protein dimerization, primary screen, biochemical, TR-FRET, high-throughput | TR-FRET GST/Flag-core106 dimerization, 1536-well | inhibition, % at 5 µM | 300,000 compounds, 0.33% hits | AID 1899, 2009;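 active = inhibition above the mean of all tested compounds plus 3 SD, set per screening campaign, cut at about 45% in these data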
#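 Assay system: GST-tagged and Flag-tagged HCV core protein residues 1-106 / Times: compound-protein-antibody incubation 4 h at 22.5 °C / Signal: time-resolved FRET, ex 340 nm, em 617 and 671 nm / Evaluation: % inhibition based on acceptor/donor emission ratio / Benchmarks: wells lacking GST-core106 and wells with excess unlabelled core106 / Repeats: singlicate, one well per compound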
# PP1 inh – PP1-alpha phosphatase inhibitors, primary screen, counter-screen for PP5 inhibitor project, biochemical, fluorescence, OMFP substrate, single point. purified PP1alpha. 320,000 compounds, 0.9% hits. inhibition, % at 6.7 µM. AID 2235, 2010. Serine/threonine-protein phosphatase PP1-alpha catalytic subunit (Homo sapiens), P62136;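 active = inhibition above the mean inhibition of all tested compounds plus 3 SD, computed separately for each screening campaign, cut at about 15% in these data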
# EBNA-1 inh – EBNA-1 DNA-binding inhibitors, primary screen, biochemical, fluorescence polarization; inhibition, % at 14.8 µM; 300,000 compounds, 0.34% hits; AID 1950, 2009; in the data active = inhibition above about 28%
# HCV NS3 hel inh – inhibitors of HCV NS3 helicase, primary screen, biochemical, Cy5 molecular beacon fluorescence; Hepatitis C virus NS3 helicase; NS3 helicase DNA unwinding; inhibition, % at 10.9 µM; 290,000 compounds, 0.56% hits; AID 1800, 2009;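 active = inhibition above the mean of all tested compounds plus 3 SD, set per campaign, cut at about 35% in these data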;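 also: 0% = DMSO wells and 100% = thioflavine S control wells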
#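 assay system = NS3 helicase fragment of HCV | buffer or medium = MOPS pH 6.5, MgCl2, DTT, Tween20, BSA | timing = 60 min unwinding reaction at 25 °C after ATP addition | signal = Cy5 beacon fluorescence read at start and 1 h | read-out basis = % inhibition of unwinding | control set = low DMSO, high thioflavine S at 110 µM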
# ZTA DNA inh – counter-screen for EBNA-1 inhibitors: inhibitors of Epstein-Barr virus ZTA; 320,000 compounds, 0.15% hits; inhibition, % at 11 µM; P03206; ZTA-DNA binding, fluorescence polarization; in the data active = inhibition above about 33%
# Target sequence (P03206 whole entry, looked up): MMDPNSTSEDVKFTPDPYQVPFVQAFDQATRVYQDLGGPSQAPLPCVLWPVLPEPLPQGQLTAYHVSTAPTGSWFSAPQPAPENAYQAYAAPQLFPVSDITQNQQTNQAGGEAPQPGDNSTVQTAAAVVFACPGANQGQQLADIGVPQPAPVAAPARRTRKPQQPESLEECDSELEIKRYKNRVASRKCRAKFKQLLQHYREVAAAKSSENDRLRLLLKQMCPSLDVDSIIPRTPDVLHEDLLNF
# EBNA-1 inh conf – EBNA-1 DNA-binding inhibitors, retest, confirmation, biochemical, fluorescence polarization, triplicate; shares compounds with EBNA-1 inh; Recombinant EBNA-1 DBD, Cy5-DNA fluorescence polarization; inhibition, % at 14.8 µM; 830 compounds, 35% hits;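 active = mean inhibition across replicates above a set limit taken from the earlier primary screen, cut at about 28% in these data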;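 also: plate controls were EBNA-1 protein with DMSO for no effect and wells lacking EBNA-1 for full effect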
# ZTA counter trip – EBV Zta DNA binding inhibitors, counter-screen for EBNA-1 inhibitor project, biochemical, fluorescence polarization, triplicate. shares compounds with EBNA-1 inh. Zta-ZRE DNA binding, Cy5 fluorescence polarization. inhibition, % at 11.1 µM. 830 tested, under 10 active. AID 2328, 2010;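 active = mean inhibition over triplicates above a set limit taken from the primary EBNA-1 screen, cut at about 37% in these data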;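 also: purified full length Zta protein with Cy5 labeled ZRE DNA probe; 0% = Zta with DMSO and 100% = wells lacking Zta protein; inhibitors lower polarization by freeing the labeled DNA probe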
# * = called active by the depositor; . = not tested or not shown. A selection: hits, their analogues and other compounds. The true share with any hit is near 1.9%.
SMILES,HCV core dimer,PP1 inh,EBNA-1 inh,HCV NS3 hel inh,ZTA DNA inh,EBNA-1 inh conf,ZTA counter trip
CC(=O)Nc1ccc(NC(=O)c2ccc(S(=O)(=O)N(C)c3ccccc3)cc2)cc1,.,3,.,.,5,.,.
O=C(N/N=C/c1ccc(F)cc1)c1cc(-c2ccc3c(c2)OCO3)n[nH]1,4,2,32*,-8,-2,16,4
Cc1ccnc(SCC(=O)N2CCc3ccccc32)n1,6,-6,32*,6,5,-1,0
NC(=O)c1cccc(NC(=O)Nc2ccc(Cl)cc2)c1,14,6,38*,-5,7,7,5
Cc1ccccc1C(=O)Nc1nc2c(C)csc2c(=O)s1,2,-2,55*,2,4,5,2
COc1cccc(N2CCN(S(=O)(=O)c3ccc(-c4cnc(C5CC5)o4)cc3)CC2)c1,20,-3,91*,-14,-5,84*,2
Cc1ccccc1C(=O)NCCNC(=O)c1cnccn1,-2,0,9,9,-2,.,.
O=C(CCSc1nc2ccccc2s1)N/N=C/c1c(O)ccc2ccccc12,36,11,48*,10,21,6,8
Cc1cc(C(=O)OCC(=O)Nc2nc(-c3ccccc3)cs2)c(C)o1,13,5,34*,5,7,10,-10
CCCn1c(N)c(C(=O)CSc2nc(C)cs2)c(=O)[nH]c1=O,-5,-2,9,0,6,.,.
CN(C)C(=S)Nn1c(-c2ccccc2)nc2ccccc2c1=O,-2,1,-12,-6,0,.,.
O=C(Cc1cccs1)N1CCN(S(=O)(=O)c2ccc(F)c(F)c2)CC1,.,-3,.,.,-23,.,.
C/C(N)=C(/C#N)C(=O)CSc1nc2ccccc2n1CC(C)C,6,-1,7,3,13,.,.
CCOc1cc(C2C3=C(CC(C)(C)CC3=O)OC3=C2C(=O)CC(C)(C)C3)cc([N+](=O)[O-])c1O,-4,-1,-6,18,-6,.,.
COc1ccc2c(c1)c(CC(=O)Nc1cccc(S(N)(=O)=O)c1)c(C)n2C(=O)c1ccc(Cl)cc1,16,2,37*,-5,-20,-3,10
Cc1cc2nc(-c3cccc(NC(=O)c4ccc(Br)o4)c3)oc2cc1C,11,-2,51*,-2,2,15,-2
Cc1ccc(NC(=O)c2cc(C)nc3ccccc23)cc1,-5,1,9,8,-6,.,.
CN1C(=O)CC(Nc2cccc3cccc(N)c23)C1=O (stereo not given),-5,-6,5,9,20,.,.
O=C(c1cccc(-c2ccc(O)cc2)c1)N1CCN(c2ccc(F)cc2)CC1,6,-3,40*,-3,-6,20,-3
O=c1c2ccccc2nc(SCc2ccc([N+](=O)[O-])cc2)n1-c1ccccc1,13,5,2,-5,3,.,.
O=C(COc1ccc2c(c1)OCO2)Nc1ccc2c(c1)oc1ccccc12,16,3,71*,5,6,11,15
Cc1ccc(-c2nn3c(C)nnc3s2)cc1NC(=O)c1ccc(-c2ccc(Cl)cc2Cl)o1,40,4,37*,19,13,2,-11
Cc1ccc(-n2nc3c(c2NC(=O)c2ccc4c(c2)OCO4)CSC3)cc1,8,-2,47*,-2,5,25,8
CN(C)c1ccc(/C=C(\C#N)C(=O)NCc2ccco2)cc1,-22,6,44*,-4,24,69*,-5

# Screening results (PubChem)
